Screens as filed in PubChem BioAssay.
KCC2 mod = modulates chloride dependent transport by human KCC2. B-score of Tl+ flux slope (higher = more flux/activation; lower = inhibition) at 10 µM. Q9H2X9. 190,000 compounds, 2.2% hits. KCC2 cells, thallium flux FluoZin-2 fluorescence;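 active = thallium flux slope and its plate-corrected score both differing from the plate sample mean at a set confidence after two filtering rounds, in either direction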;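 also: slope of fluorescence scaled to starting intensity during 10 to 20 s after thallium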
hERG protect = hERG (human) protection from proarrhythmic block | CHO-hERG, FluxOR thallium flux, dofetilide IC70 present | 310,000 compounds, 0.51% hits | activation (rescue from dofetilide block), less the hit threshold, % at 10 µM;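 active = activation above the mean of controls blocked by dofetilide plus 5 SD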;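 also: thallium influx through hERG after potassium depolarization seen as dye fluorescence rise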
KCNQ1 inh = human KCNQ1 channel inhibition; CHO-K1 KCNQ1, FluxOR thallium flux fluorescence; hits give high values; B-score at 10 µM; 310,000 compounds, 1.3% hits; AID 2642;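 active = compounds whose thallium flux B-score, printed positive for inhibition, exceeds three library SD while starting fluorescence stays within three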;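 also: channel opened by potassium depolarization with thallium stimulus after 20 min compound exposure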
KCNK3 block = human KCNK3 channel inhibition, primary screen; CHO-KCNK3 thallium flux, FluxOR fluorescence; hits give low values; B-score at 10 µM; 340,000 compounds, 0.84% hits; AID 602410;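 active = B-score under library mean minus 4 SD, starting fluorescence ratio at most library mean plus 5 SD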;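 also: more negative B-score means stronger inhibition of thallium flux through KCNK3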
Target sequence (O14649 whole entry, looked up): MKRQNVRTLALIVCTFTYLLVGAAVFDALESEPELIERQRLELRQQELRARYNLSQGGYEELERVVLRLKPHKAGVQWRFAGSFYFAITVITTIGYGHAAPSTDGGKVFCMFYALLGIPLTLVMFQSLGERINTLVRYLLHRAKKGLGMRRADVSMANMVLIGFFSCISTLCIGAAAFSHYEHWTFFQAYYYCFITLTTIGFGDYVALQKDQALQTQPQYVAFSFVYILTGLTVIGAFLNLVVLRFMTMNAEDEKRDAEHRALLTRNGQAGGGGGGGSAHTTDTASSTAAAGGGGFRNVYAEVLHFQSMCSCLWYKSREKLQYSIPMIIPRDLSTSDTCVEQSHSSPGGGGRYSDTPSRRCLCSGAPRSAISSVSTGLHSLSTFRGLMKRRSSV
KCNQ1 act = potentiates or activates the human KCNQ1 potassium channel. CHO-K1 KCNQ1, thallium flux FluxOR fluorescence; hits give high values. P51787. B-score at 10 µM. 310,000 compounds, 0.35% hits;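 active = fluorescence ratio B-score, a plate-corrected score, at least three library SD, with initial intensity B-score within 5 SD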
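System: Stable KCNQ1 CHO-K1 line | Incubation: 90 min dye loading and 20 min compound exposure, both at room temperature | Measure: Ratio B score | Medium: Assay buffer for compound exposure, DMSO matched across wells | Compound dosing: Single-concentration screen | Probe or stimulus: K+/Tl+ depolarizing stimulus | Measured by: Kinetic FluxOR fluorescence, 10 s baseline plus 110 s post-stimulus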
KCNK9 inh = human KCNK9 channel inhibition; HEK293 KCNK9, FluxOR thallium flux fluorescence; hits give low values; 310,000 compounds, 1.2% hits; AID 488922; Q9NPC2; B-score at 10 µM;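 active = ratio B-score over 3 SD below the library mean, with starting fluorescence within 5 SD of its mean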;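 also: negative B-score means less thallium flux so channel inhibition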
Target sequence (Q9NPC2 whole entry, looked up): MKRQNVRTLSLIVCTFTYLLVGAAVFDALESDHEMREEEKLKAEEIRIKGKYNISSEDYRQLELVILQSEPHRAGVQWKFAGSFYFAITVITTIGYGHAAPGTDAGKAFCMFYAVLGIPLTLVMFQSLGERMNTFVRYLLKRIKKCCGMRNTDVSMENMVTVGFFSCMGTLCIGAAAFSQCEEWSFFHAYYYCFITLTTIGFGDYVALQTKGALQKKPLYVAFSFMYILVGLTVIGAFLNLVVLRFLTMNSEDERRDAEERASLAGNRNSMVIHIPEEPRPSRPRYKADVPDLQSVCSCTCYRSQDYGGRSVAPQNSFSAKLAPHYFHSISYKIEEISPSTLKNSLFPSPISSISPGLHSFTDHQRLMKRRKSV
KCC2 sec1 = confirmation of human KCC2 transport modulators. AID 1713. 3,700 compounds, 15% hits. HEK293-KCC2, thallium flux, FluoZin2 fluorescence; hits give high values. normalised thallium flux (F/F0 slope) at 10 µM. shares compounds with KCC2 mod;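 active = thallium flux slope above the same plate's solvent-only control mean plus 3 SD; inconclusive = the two replicate wells disagree; inactive = no significant difference from solvent-only control wells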
KCC2 bumet counter = bumetanide-insensitive thallium flux in KCC2 cells with ouabain, counter-screen; shares compounds with KCC2 mod; HEK293-KCC2 + bumetanide/ouabain, thallium flux FluoZin2; hits give high values; normalized thallium flux at 10 µM; 3,700 compounds, 49% hits;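 active = thallium entry rate above the same plate's blocked-transporter control wells by more than 3 SD; inconclusive = the two repeat wells disagree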;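 also: raw slope of fluorescence over initial fluorescence between 10 and 20 s after thallium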
KCC2 secondary2 = confirmation of human KCC2 transport modulators; HEK293-KCC2, thallium flux FluoZin2 fluorescence; actives lie on both sides; F/F0 rise rate, 10–20 s post-thallium; 3,700 compounds, 23% hits; shares compounds with KCC2 mod; AID 1715; normalized thallium flux at 10 µM;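 active = thallium flux slope more than 3 SD above or below the plate's solvent-only control mean, mostly below; inconclusive = the two repeat wells disagreed; inactive = no significant shift from solvent-only controls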;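 also: raw slope with 0.1% DMSO as baseline and bumetanide as block control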
HEK293 Tl flux = parental HEK flux effect, counter-screen; HEK293 parental cells, thallium flux FluoZin2, ouabain; baseline-ratio fluorescence slope, 10–20 s after thallium; shares compounds with KCC2 mod; 3,700 compounds, 46% hits; thallium flux rate (normalised fluorescence) at 10 µM;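 active = thallium flux rate significantly above the same plate's solvent-only control wells, beyond their mean plus 3 SD; inconclusive = the two replicate wells gave conflicting results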
KCC2 retest ouab = confirmation of human KCC2 modulators with ouabain; shares compounds with KCC2 mod; HEK293-KCC2, thallium flux FluoZin2 fluorescence; bidirectional: low = inhibitor, high = activator; raw Tl+ flux slope (below DMSO = inhibition, above = activation) at 10 µM; 3,700 compounds, 48% hits; AID 1717;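 active = thallium flux slope beyond 3 SD from same-plate DMSO control mean in most replicates, usually higher, sometimes lower; inconclusive = repeat tests gave conflicting results; inactive = no significant difference from controls in most replicates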;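 also: slope of initial-normalized fluorescence between seconds 10 and 20 after thallium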
HEK293 Tl flux2 = parental HEK flux effect, counter-screen 2; shares compounds with KCC2 mod; HEK293 parental, thallium flux FluoZin-2 fluorescence slope; thallium flux slope at 10 µM; 3,700 compounds, 33% hits; AID 1718;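 active = thallium flux slope above the same plate's solvent-control mean plus 3 SD in both duplicate wells; inconclusive = duplicate wells that disagreed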;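 also: run without ouabain in cells lacking the KCC2 cotransporter; slope of fluorescence scaled to its starting value between 10 and 20 s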
The depositor's hits bear a star; i = inactive; ? = inconclusive; . = not tested or not shown. Sampled rows, rich in hits. Any-hit rate of the full collection: about 4.1%.

SMILES | KCC2 mod | hERG protect | KCNQ1 inh | KCNK3 block | KCNQ1 act | KCNK9 inh | KCC2 sec1 | KCC2 bumet counter | KCC2 secondary2 | HEK293 Tl flux | KCC2 retest ouab | HEK293 Tl flux2
COc1ccc(Cl)cc1NC(=O)CCNS(=O)(=O)c1cccc2nonc12 | . | -4 | i | i | i | i | . | . | . | . | . | .
CNC(=O)C1CC(=O)N(Cc2ccc(OC)c(OC)c2)C(=Nc2ccc(OC)cc2)S1 (stereo not given) | 0.2 | -11 | i | i | i | i | . | . | . | . | . | .
C=CCn1c(CNC(=O)c2cccs2)nnc1SCC(=O)c1ccc(Br)cc1 | -5.1* | -17 | i | i | i | i | 0.0078 | 0.0051 | 0.031 | 0.0065 | 0.037* | 0.01
CCCCCCCCCCC(=O)NNC(=O)c1c(O)c2ccccc2n(CC)c1=O | 5.2* | -7 | i | . | i | i | 0.015 | 0.015* | 0.031 | 0.0099* | 0.019 | 0.012
CCCn1c(=O)c(C(=O)Nc2ncccc2C)c(O)c2ccccc21 | 0.2 | -6 | i | i | i | i | . | . | . | . | . | .
COc1ccc(S(=O)(=O)N2CCN=C2SCc2cccc(F)c2)cc1 | . | -7 | i | i | i | i | . | . | . | . | . | .
CC(C)(C)C(=O)Cn1c(=N)n(Cc2ccccc2Cl)c2ccccc21 | . | -8 | i | i | i | i | . | . | . | . | . | .
CCN(Cc1cccs1)C(=O)CN1CCN(S(=O)(=O)c2ccc3c(c2)OCCCO3)CC1 | . | . | . | i | . | . | . | . | . | . | . | .
O=C(C[n+]1ccccc1)c1ccc(-c2ccccc2)cc1 | -4.6* | -7 | i | i | i | i | 0.015 | 0.0047 | 0.022* | 0.0078 | 0.014 | 0.011
Cc1cccc(OCCc2nnc(N)s2)c1C | -5.9* | -12 | i | i | i | i | 0.0066 | 0.0049 | 0.026* | 0.0079 | ? | 0.012
CC(C)n1nc(C(=O)Nc2nc3ccc(S(C)(=O)=O)cc3s2)c2ccccc2c1=O | . | -10 | i | i | i | i | . | . | . | . | . | .
Cc1cccc(-c2noc(CCCC(=O)Nc3cccnc3)n2)c1 | -5.1* | -16 | i | i | i | i | 0.0069 | 0.0045 | 0.031 | 0.0083 | 0.019 | 0.011
CCN(c1ccccc1)S(=O)(=O)c1ccc(N2CCN(c3ccccc3O)CC2)nc1 | . | . | . | i | . | . | . | . | . | . | . | .
O=[N+]([O-])c1ccc(S(=O)(=O)NNC(=S)NCCc2ccccc2)cc1 | . | -2 | i | i | i | i | . | . | . | . | . | .
O=C(NC(=S)Nc1cccc2ncccc12)c1cccs1 | 8.2* | -8 | i | i | i | i | ? | 0.035* | 0.032 | 0.016* | 0.025* | 0.018*
Cc1[nH]n(-c2ccccc2)c(=O)c1N=Nc1ccc2c(c1)OCO2 | -0.53 | -11 | i | i | i | i | . | . | . | . | . | .
Cc1ccc(C)c(Cn2nnc3c(=O)[nH]c(C(=O)NCc4ccco4)nc32)c1 | -5.7* | -12 | i | i | i | i | 0.005 | 0.005 | 0.023* | 0.0062* | 0.014* | ?
O=C1/C(=C/c2cccs2)SC(=S)N1NS(=O)(=O)c1ccccc1 | 8.8* | -8 | i | i | i | i | 0.014* | 0.029* | 0.036 | 0.016* | 0.026 | 0.014*
Cc1cc(NC(=O)CSc2nc3ccccc3[nH]2)n(-c2ccccc2)n1 | -1.1 | -9 | i | i | i | i | . | . | . | . | . | .
CC(C)N1CC(C(=O)Nc2ccc(Cl)c(Cl)c2)CC1=O (stereo not given) | . | -5 | i | i | i | i | . | . | . | . | . | .
CCCN1C=CC(=CC=C(C#N)C#N)C=C1 | -7.8* | -14 | 8* | i | i | i | 0.0021* | -0.0014* | 0.023* | ? | 0.0066* | ?
COc1ccc(S(=O)(=O)N2CCC(C(=O)N3CCc4ccccc4C3)CC2)cc1C | -3.5* | -11 | i | i | i | i | 0.007 | 0.0049 | 0.024* | 0.0076 | 0.015* | 0.01
CC1CCCN(C(=O)c2ccc3c(=O)n(C4CCCC4)c(=S)[nH]c3c2)C1 (stereo not given) | 15* | -3 | i | i | i | i | 0.011 | 0.025* | ? | 0.022* | ? | 0.011
CCNc1nc(NCC)nc(Oc2ccc(N)cc2)n1 | . | -6 | i | i | i | i | 0.0067 | 0.0046 | 0.031 | 0.0074 | 0.018 | 0.0096
CCOc1ccc(NC(=O)c2cc(S(=O)(=O)N3CCOCC3)cn2C)cc1 | . | -6 | i | i | i | i | . | . | . | . | . | .
SMILES | KCC2 mod | hERG protect | KCNQ1 inh | KCNK3 block | KCNQ1 act | KCNK9 inh | KCC2 sec1 | KCC2 bumet counter | KCC2 secondary2 | HEK293 Tl flux | KCC2 retest ouab | HEK293 Tl flux2
COC(=O)n1c(=S)oc2cc(Cl)ccc21 | 3* | 1 | i | . | i | i | 0.018* | 0.023* | 0.035 | 0.015* | 0.029* | 0.012
COc1ccc(C(CNC(=O)c2ccc(C)c(S(=O)(=O)N3CCOCC3)c2)N2CCCC2)cc1 (stereo not given) | . | . | . | i | . | . | . | . | . | . | . | .
O=S(=O)(c1ccccc1)N1CCN=C1SCc1ccccc1 | -3.6* | -9 | i | i | i | i | 0.0058 | ? | 0.028 | 0.0068 | 0.015* | 0.0098
CCC(C)NC(=O)CSc1nnc(-c2cc(OC)c(OC)c(OC)c2)c(-c2cc(OC)c(OC)c(OC)c2)n1 (stereo not given) | . | -2 | i | i | i | i | . | . | . | . | . | .
O=C1NC[C@@H](Cc2cccc3ccccc23)N(CC2CCCCC2)C1=O | -3* | -13 | i | i | i | i | 0.0054 | 0.0047 | 0.024* | 0.007 | 0.016 | 0.0093
O=[N+]([O-])c1ccc(/C=C/c2ccc3cccc([N+](=O)[O-])c3n2)cc1 | -0.44 | -4 | i | i | i | i | . | . | . | . | . | .
